System: U2OS HRE-luciferase reporter, luminescence, HIF activation
Assay: HIF-driven HRE reporter activators, dose response, U2OS cells, luminescence, dry powder, set 9 (AID 504597)
Summary of the method: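 assay system = U2OS cells carrying 3×HRE-luciferase reporter | amount = 6,000 cells per well | dosing = 8-point series in 3-fold steps, pinned from 7.5 mM stock | detection = luciferase luminescence, Steady-Glo reagent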

Structure (SMILES)	AC40
CC(C)(C)c1ccc(CNc2nc(-c3ccccn3)nnc2-c2ccccc2)cc1	546 nM
CC(C)(C)CCNc1nc(-c2ccccn2)nnc1-c1ccccc1	1020 nM
c1ccc(-c2cccc(CNc3nc(-c4ccccn4)nnc3-c3ccccc3)c2)cc1	816 nM
c1ccc(CCNc2nc(-c3ccccn3)nnc2-c2ccccc2)cc1	3210 nM
c1ccc(-c2ccc(CNc3nc(-c4ccccn4)nnc3-c3ccccc3)cc2)cc1	461 nM
Clc1cccc(CNc2nc(-c3ccccn3)nnc2-c2ccccc2)c1	1480 nM

From PubChem BioAssay AID504597 (Broad Institute, 2011)
